This is an account of results in ChEMBL document CHEMBL5136960, “Discovery of sustainable drugs for Alzheimer's disease: cardanol-derived cholinesterase inhibitors with antioxidant and anti-amyloid properties” (RSC Med Chem, 2021).

For series [1], the target named is T1, Acetylcholinesterase (Homo sapiens, UniProt P22303). In words: Inhibition of AChE in human serum by Ellman's method. The series is classed as cell-free. Background: In Ellman's method for cholinesterases, released thiocholine reacts with DTNB.
T1 sequence (P22303 whole entry): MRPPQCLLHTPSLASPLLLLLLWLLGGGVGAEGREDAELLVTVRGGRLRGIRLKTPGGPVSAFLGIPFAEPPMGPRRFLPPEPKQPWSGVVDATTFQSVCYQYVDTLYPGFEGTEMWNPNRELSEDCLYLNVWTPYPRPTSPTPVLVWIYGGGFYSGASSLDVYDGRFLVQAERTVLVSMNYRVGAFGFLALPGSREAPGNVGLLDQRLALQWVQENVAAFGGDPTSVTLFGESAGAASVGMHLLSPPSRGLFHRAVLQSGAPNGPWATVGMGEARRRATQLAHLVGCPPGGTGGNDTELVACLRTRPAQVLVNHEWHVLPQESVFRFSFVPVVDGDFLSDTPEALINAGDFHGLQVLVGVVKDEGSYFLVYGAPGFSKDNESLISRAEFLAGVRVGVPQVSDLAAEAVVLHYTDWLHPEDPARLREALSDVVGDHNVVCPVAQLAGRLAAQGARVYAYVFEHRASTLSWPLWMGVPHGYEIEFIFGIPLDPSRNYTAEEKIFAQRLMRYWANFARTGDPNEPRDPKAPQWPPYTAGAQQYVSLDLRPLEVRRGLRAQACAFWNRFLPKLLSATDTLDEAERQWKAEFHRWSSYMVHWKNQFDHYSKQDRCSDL
The nature of series [2]: Antioxidant activity assessed as gallic acid equivalents by HORAC assay. The series is classed as functional. In outline:
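Hydroxyl radical scavenging (HORAC kit). Methanol stocks (2-4 mM) diluted to 50 µM in assay buffer. Sample and fluorescein incubated 30 min at room temperature, then hydroxyl radical initiator and Fenton reagent added. Fluorescence decay read at ex 480/em 530 nm. AUC minus blank, divided by AUC of 50 µM gallic acid minus blank, gives gallic acid equivalents.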

The target of series [3] is T2, Cholinesterase (Homo sapiens, UniProt P06276). The series is described as follows: Inhibition of BChE in human serum at 20 uM by Ellman's method. The series is classed as cell-free. In short, it runs like this:
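Human serum BChE, 0.02 U, in 0.1 M phosphate pH 8.0 with 340 μM DTNB and 5% methanol final. Compound preincubated with enzyme 20 min at 37 °C, then 550 μM butyrylthiocholine iodide added. Initial rate read as A412 over 240 s, with an enzyme-free blank. Percent inhibition at a single 20 μM. Mean of ≥2 independent experiments, each in triplicate.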

Series [4] addresses T2, Cholinesterase. The series is described as follows: Inhibition of BChE in human serum by Ellman's method. The series is classed as cell-free. In short, it runs like this:
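Human serum BChE, 0.02 U, in 0.1 M phosphate pH 8.0 with 340 μM DTNB and 5% methanol final. 20 min enzyme–compound preincubation at 37 °C, then 550 μM butyrylthiocholine iodide added. Rate from A412 slope over 240 s, blank-corrected. Five concentrations chosen to give 20–80% inhibition. IC50 taken from log concentration–inhibition curves. Mean of ≥2 independent triplicate experiments.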

Series [5] has as its target T1, Acetylcholinesterase. In words: Inhibition of AChE in human serum at 20 uM by Ellman's method. The series is classed as cell-free.
Series [6] has as its target Amyloid-beta precursor protein (Homo sapiens) (UniProt P05067). In words: Inhibition of amyloid beta42 (unknown origin) aggregation assessed as non toxic aggregrates formation measured after 48 hrs TEM imaging analysis. In short, it runs like this:
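Synthetic Aβ42, freeze-dried, redissolved in PBS pH 7.4 to 60 µM and vortexed about 5 min. Compound added at 1:5 Aβ42:compound. A 20 µL aliquot applied to the grid for 2 min, negatively stained with 1% uranyl acetate for 2 min, dried and imaged by TEM at 120 kV.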

A further series has as its system HepG2. The series is described as follows: Cytotoxicity against human HepG2 cells assessed as cell viability upto 10 uM for 24 hrs by MTT assay. Conditions: hepg2, 24 h. The series is classed as toxicity, cell-based. In short, it runs like this: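 HepG2 cells grown in DMEM with 10% FBS and penicillin/streptomycin at 37 °C, 5% CO2. Seeded at 5×10^3 cells/well and left to adhere overnight. Exposed 24 h to 1.25-10 µM, with DMSO vehicle as control. Then 300 µM MTT in DMEM for 2 h at 37 °C. Formazan dissolved in DMSO and read at 570 nm.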
A general note: Formazan colour is commonly taken as a measure of viable cells.

The subject of the next series is SH-SY5Y. The series is described as follows: Inhibition of TBH-induced reactive oxygen species production in human SHSY-5Y cells at 10 uM preincubated for 24 hrs followed by TBH addition by DCFH-DA staining based flow cytometry. The series is classed as functional, cell-based.
A short description of series [7]: Stability in plasma (unknown orgin) measured upto 60 mins. The series is classed as ADME, cell-free. Conditions: 1 h. In short, it runs like this:
(§1)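 Pooled human plasma. Compound added from a 1 µM DMSO solution and incubated at 37 °C for 0, 15, 30, 60 or 120 min. Reaction stopped with cold acetonitrile containing internal standard, then centrifuged. Supernatant analysed by reverse-phase C18 HPLC-MS in positive mode. Compound/IS peak-area ratio at each time, relative to 0 min, gives percent remaining. Phosphate buffer pH 7.4 used as control matrix, rivastigmine as positive control.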

Series [8] can be described thus: Solubility of compound in 5% DMSO/PBS solution. The series is classed as physicochemical.
Series [9] can be described thus: Stability in plasma (unknown orgin) measured after 120 mins. The series is classed as ADME, cell-free. Conditions: read-out: Stability. In outline:
as §1

For orientation: IC50 means the midpoint of a concentration-inhibition curve. A low value points to greater potency in that assay. In general, inhibition refers to the change of the read-out against control, counted positive when it falls. One may read the solubility as the dissolved amount per volume that the medium holds. Read a low solubility as little dissolved substance.

The source made the active and inactive calls. No cut-off for these calls is given here.

T2 sequence (P06276 whole entry): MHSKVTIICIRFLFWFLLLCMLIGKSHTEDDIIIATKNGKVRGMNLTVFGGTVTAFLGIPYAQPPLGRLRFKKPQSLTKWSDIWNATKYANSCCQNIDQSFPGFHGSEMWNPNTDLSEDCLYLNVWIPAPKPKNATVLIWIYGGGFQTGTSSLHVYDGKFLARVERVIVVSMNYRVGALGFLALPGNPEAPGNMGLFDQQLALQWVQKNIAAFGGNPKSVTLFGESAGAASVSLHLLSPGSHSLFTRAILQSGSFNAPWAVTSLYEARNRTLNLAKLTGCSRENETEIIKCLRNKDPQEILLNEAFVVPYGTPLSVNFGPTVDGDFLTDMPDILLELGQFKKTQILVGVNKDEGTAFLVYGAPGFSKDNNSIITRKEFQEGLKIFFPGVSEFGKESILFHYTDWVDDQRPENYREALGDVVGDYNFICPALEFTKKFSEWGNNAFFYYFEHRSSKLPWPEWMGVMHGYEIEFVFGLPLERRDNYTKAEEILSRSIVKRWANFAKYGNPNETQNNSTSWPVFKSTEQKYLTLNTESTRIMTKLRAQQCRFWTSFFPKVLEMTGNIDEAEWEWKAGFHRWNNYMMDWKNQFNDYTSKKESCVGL
Amyloid-beta precursor protein (Homo sapiens), sequence (P05067 whole entry): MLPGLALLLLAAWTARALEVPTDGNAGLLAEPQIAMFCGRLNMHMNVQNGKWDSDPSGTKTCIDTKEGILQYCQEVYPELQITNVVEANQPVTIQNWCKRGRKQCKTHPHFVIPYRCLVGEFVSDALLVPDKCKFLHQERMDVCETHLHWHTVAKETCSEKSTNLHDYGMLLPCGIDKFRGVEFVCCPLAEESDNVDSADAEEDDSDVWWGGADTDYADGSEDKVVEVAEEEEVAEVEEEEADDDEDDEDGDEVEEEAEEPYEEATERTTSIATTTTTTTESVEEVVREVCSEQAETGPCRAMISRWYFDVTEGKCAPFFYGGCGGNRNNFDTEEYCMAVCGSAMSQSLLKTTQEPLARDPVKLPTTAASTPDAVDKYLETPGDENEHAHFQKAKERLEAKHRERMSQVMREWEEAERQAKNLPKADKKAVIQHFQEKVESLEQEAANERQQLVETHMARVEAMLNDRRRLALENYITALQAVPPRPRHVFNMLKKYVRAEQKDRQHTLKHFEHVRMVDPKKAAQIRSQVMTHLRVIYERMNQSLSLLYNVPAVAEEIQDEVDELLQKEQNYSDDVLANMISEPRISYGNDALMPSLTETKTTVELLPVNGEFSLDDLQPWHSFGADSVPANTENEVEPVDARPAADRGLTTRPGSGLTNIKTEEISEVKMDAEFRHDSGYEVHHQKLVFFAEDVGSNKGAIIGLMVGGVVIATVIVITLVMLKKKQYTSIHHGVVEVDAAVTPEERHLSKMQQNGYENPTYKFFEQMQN

With `OCCCCCCCCc1ccc(CN2CCCC2)c(O)c1`, the IC50 against Acetylcholinesterase [1] worked out at 47.6 µM; at Cholinesterase [4], 13.3 µM. Also, in series [2], the Activity was found to be 4.88 equiv. The inhibition against Cholinesterase [3] stood at 59%; against Acetylcholinesterase [5] it was 31.1%.
As to `OCCCCCCCCc1ccc(CN2CCOCC2)c(O)c1`, in [6], the inhibition result was “Active”. In series [2], the Activity turned out to be 9.73 equiv. In addition, the inhibition is < 10% against Cholinesterase [3] and < 5% against Acetylcholinesterase [5].
For the compound `CN(Cc1ccccc1)Cc1ccc(CCCCCCCCO)cc1O`, the inhibition entry in series [6] was “Active”. In addition, the Activity in [2] worked out at 3.7 equiv. In addition, the inhibition against Cholinesterase [3] came out at 68.3%; at Acetylcholinesterase [5], 19.4%. The compound also had an IC50 at Cholinesterase [4] of 6.74 µM.
Regarding `CN1CCN(Cc2ccc(CCCCCCCCO)cc2O)CC1`, in series [2], the Activity was 4.8 equiv. Moreover, the inhibition at Cholinesterase [3] was 10.6%; at Acetylcholinesterase [5] it was < 5%.
Taken in the same sequence, the figures for `OCCCCCCCCc1ccc(CN2CCSCC2)c(O)c1` were 4.38 equiv, 16.6% and 12.1%.
For `CC(=O)N1CCN(Cc2ccc(CCCCCCCCO)cc2O)CC1` the same measures were 4.52 equiv, < 5% and < 10%.
Take `CCN(CC)Cc1ccc(CCCCCCCCO)cc1O`: the inhibition entry in series [6] was “Active”. Further, in series [2], the Activity came out at 5.49 equiv. The inhibition at Cholinesterase [3] is 50.5%; on Acetylcholinesterase [5], 12.4%. In addition, 17.5 µM corresponded to half-maximal inhibition against Cholinesterase [4] (IC50).
With `OCCCCCCCCc1ccc(CN2CCCCC2)c(O)c1`, the results for the Activity entry (in the series with HepG2; in series [2]) were “Non-Toxic” and 4.37 equiv, respectively. For the same compound, the inhibition result (in the series with SH-SY5Y; in series [6]) was “Active” throughout. For the same compound, the IC50 was 30 µM against Acetylcholinesterase [1] and 6.12 µM at Cholinesterase [4]. For the same compound, the Stability entry in series [7] is recorded as “Stable”. For the same compound, in series [8], the solubility was < 3.9 mM. The remaining at 2 h in series [9] turned out to be 97%. The inhibition on Cholinesterase [3] amounted to 73.5%; at Acetylcholinesterase [5] it was 40.5%.
For `OCCCCCCCCc1ccc(CN2CCCCCC2)c(O)c1`, the Activity entry with HepG2 is “Non-Toxic”; in series [2] it was 3.5 equiv. The inhibition entry (in the series on SH-SY5Y; in series [6]) was “Active” in each case. Also, the results for the concentration for half-maximal inhibition (IC50) against Acetylcholinesterase [1] and against Cholinesterase [4] were 785 µM and 4.62 µM, respectively. Moreover, in series [7], the Stability entry was “Stable”. The solubility in [8] is < 5 mM. For the same compound, the remaining at 2 h in series [9] was found to be 85%. The inhibition is 77.1% on Cholinesterase [3] and < 10% against Acetylcholinesterase [5].
With `OCCCCCCCCc1ccc(CN2CCNCC2)c(O)c1`, in [2], the Activity came out at 1.49 equiv. Moreover, the inhibition was 17.7% against Cholinesterase [3] and < 10% on Acetylcholinesterase [5].
For the compound `COc1cc(/C=C/C(=O)O)ccc1O`, in series [2], the Activity came out at 4.04 equiv.
